Data from ChEMBL document CHEMBL3779808, “Design, synthesis and biological evaluation of 5-amino-4-(1H-benzoimidazol-2-yl)-phenyl-1,2-dihydro-pyrrol-3-ones as inhibitors of protein kinase FGFR1” (Bioorg Med Chem, 2016).
Each block holds one compound with its values, some of them ahead of it.

Key:
[1] = Cytotoxicity against human KG1 cells assessed as cell viability after 72 hrs by MTT assay; conditions: KG-1, 72 h
HEK293 = assay: Cytotoxicity against HEK293 cells assessed as cell viability after 72 hrs by MTT assay; conditions: Homo sapiens, HEK293, 72 h
[2] = target: T1, Fibroblast growth factor receptor 1 (Homo sapiens, UniProt P11362); assay: Inhibition of N-terminal GST-tagged recombinant human FGFR1 (456 to 765 residues) expressed in baculovirus infected insect Sf21 cells after 25 mins using KKKSPGEYVNIEFG peptide substrate by scintillation counting analysis
Target sequence in this assay (P11362 whole entry, the tested form may be a part): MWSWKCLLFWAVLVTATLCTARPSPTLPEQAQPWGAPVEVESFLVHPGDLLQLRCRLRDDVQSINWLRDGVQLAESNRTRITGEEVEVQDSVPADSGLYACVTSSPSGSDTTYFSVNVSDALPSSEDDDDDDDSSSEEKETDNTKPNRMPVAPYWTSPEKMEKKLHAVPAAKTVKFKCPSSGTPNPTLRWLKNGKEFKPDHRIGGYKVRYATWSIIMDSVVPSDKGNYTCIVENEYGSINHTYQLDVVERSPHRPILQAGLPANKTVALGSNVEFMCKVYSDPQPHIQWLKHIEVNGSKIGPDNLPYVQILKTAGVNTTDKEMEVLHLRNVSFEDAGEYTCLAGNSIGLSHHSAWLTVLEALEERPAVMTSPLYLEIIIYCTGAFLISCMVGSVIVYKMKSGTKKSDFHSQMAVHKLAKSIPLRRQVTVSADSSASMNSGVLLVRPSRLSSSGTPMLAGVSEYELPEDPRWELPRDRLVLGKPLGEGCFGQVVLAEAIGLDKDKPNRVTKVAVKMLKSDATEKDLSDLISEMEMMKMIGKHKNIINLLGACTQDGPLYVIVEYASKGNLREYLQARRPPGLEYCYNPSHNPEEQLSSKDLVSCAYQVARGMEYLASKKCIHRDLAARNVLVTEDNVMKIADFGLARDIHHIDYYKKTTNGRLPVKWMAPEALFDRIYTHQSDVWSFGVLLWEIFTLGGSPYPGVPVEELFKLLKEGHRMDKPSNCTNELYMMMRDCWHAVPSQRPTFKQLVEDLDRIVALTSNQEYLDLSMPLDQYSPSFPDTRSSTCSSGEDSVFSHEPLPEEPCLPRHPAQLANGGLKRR

[3] = target: T1, Fibroblast growth factor receptor 1; assay: Inhibition of N-terminal GST-tagged recombinant human FGFR1 (456 to 765 residues) expressed in baculovirus infected insect Sf21 cells assessed as residual activity at 10 uM
In short: (§1)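 This is a seven-kinase selectivity panel run according to the enzyme supplier's (Millipore) protocols. The reaction mixture contained 100 µM ATP. Activity is reported as residual activity.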
Target sequence in this assay (P11362 22-822 limits assumed): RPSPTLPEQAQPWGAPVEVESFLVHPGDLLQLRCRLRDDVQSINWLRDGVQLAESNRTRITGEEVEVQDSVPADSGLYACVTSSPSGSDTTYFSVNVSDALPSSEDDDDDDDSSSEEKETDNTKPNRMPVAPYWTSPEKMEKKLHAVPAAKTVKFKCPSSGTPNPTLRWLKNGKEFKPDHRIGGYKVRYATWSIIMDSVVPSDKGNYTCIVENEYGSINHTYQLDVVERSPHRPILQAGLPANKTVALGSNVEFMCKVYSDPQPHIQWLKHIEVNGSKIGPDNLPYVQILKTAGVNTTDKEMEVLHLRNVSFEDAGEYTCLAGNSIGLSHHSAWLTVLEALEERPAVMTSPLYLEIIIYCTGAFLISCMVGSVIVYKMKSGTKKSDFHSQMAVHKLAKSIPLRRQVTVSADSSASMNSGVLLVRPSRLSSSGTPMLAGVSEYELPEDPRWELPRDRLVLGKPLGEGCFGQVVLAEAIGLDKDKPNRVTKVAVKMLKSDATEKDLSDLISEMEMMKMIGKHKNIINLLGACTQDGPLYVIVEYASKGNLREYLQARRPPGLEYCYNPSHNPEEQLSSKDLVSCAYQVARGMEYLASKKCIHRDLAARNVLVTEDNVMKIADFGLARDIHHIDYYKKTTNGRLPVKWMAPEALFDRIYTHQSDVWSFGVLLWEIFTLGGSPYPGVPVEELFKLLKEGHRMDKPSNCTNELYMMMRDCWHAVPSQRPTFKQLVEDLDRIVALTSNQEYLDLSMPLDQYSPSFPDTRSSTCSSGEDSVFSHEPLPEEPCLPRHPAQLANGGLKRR

[4] = target: Hepatocyte growth factor receptor (Homo sapiens) (UniProt P08581); assay: Inhibition of N-terminal His6-tagged recombinant human c-Met residues 974-end expressed in baculovirus infected insect Sf21 cells assessed as residual activity at 10 uM; in short: as §1
Chain of Hepatocyte growth factor receptor (Homo sapiens) (P08581 whole entry, the tested form may be a part): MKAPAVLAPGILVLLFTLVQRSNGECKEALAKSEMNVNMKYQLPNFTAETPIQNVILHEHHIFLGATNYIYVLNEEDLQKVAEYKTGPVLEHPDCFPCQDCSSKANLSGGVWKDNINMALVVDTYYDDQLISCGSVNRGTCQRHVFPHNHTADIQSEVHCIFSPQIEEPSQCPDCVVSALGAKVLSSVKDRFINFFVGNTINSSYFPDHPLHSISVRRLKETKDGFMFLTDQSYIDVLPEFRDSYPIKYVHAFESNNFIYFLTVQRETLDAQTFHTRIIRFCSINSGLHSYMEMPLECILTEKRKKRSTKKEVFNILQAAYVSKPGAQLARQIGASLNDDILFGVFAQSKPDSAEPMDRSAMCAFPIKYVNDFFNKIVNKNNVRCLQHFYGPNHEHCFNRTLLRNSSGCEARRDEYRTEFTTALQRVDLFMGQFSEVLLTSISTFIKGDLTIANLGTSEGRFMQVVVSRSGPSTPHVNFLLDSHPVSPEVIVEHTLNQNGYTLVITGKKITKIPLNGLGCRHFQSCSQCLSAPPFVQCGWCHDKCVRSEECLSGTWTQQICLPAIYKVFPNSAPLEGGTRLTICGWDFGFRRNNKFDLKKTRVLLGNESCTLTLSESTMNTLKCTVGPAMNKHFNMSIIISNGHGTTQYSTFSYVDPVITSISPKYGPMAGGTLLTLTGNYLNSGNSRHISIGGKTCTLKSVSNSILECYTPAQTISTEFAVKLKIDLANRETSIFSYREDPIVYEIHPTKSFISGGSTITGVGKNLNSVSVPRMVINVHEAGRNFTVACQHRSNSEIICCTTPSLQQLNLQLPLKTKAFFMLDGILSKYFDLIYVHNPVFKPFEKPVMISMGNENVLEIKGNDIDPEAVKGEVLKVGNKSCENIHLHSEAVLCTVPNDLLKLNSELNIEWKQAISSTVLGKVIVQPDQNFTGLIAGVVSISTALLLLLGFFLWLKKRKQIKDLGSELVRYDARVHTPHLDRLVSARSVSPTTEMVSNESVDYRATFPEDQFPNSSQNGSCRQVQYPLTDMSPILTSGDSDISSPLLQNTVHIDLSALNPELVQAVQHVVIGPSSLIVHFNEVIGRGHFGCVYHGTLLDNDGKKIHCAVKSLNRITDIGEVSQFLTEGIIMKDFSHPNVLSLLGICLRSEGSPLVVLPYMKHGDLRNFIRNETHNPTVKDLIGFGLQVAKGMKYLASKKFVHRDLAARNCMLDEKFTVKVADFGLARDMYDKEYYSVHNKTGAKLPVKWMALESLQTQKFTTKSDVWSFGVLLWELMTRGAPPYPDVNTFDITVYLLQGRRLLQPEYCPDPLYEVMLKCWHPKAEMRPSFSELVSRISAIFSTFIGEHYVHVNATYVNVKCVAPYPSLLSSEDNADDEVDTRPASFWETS

[5] = target: Casein kinase 2 (Homo sapiens) (UniProt P67870+P68400+P19784+Q8NEV1); assay: Inhibition of recombinant full length human Casein Kinase 2 expressed in insect Sf21 cells assessed as residual activity at 10 uM; in short: as §1
[6] = target: Angiopoietin-1 receptor (Homo sapiens) (UniProt Q02763); assay: Inhibition of N-terminal His6-tagged recombinant human Tie2 residues 771-end expressed in baculovirus infected insect Sf21 cells assessed as residual activity at 10 uM; in short: as §1
Chain of Angiopoietin-1 receptor (Homo sapiens) (Q02763 whole entry, the tested form may be a part): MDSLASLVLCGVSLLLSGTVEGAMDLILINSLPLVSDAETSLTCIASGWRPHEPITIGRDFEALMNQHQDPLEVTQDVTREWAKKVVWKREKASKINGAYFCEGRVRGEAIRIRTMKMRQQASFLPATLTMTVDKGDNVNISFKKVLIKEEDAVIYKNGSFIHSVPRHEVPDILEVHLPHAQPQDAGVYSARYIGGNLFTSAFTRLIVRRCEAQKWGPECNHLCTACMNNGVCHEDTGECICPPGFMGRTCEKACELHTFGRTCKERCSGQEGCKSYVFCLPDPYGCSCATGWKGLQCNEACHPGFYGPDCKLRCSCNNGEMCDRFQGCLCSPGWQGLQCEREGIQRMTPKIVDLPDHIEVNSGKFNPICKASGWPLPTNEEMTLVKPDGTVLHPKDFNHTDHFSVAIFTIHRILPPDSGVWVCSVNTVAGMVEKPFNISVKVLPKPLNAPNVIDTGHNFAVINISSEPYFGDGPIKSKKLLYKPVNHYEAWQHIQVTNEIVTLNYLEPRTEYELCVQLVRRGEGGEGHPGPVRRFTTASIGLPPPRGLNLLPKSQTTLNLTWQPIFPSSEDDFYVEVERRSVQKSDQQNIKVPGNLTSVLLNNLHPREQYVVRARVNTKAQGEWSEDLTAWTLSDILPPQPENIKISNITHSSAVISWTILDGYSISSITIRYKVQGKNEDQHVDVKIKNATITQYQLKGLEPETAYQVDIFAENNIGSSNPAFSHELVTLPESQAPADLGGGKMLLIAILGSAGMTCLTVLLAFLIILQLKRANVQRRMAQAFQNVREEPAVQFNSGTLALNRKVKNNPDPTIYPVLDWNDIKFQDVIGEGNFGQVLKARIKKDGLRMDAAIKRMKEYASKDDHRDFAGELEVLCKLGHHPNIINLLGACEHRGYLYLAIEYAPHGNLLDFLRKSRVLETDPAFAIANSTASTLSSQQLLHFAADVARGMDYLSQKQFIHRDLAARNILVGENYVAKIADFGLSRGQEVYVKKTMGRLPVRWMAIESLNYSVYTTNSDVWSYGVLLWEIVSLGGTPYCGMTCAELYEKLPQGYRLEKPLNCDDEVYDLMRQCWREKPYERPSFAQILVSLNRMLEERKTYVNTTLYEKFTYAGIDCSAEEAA

[7] = target: T2, Aurora kinase A (Homo sapiens) (UniProt O14965); assay: Inhibition of N-terminal His6-tagged recombinant full length human Aurora A expressed in Sf21 cells assessed as residual activity at 10 uM; in short: as §1
T2 sequence (whole entry): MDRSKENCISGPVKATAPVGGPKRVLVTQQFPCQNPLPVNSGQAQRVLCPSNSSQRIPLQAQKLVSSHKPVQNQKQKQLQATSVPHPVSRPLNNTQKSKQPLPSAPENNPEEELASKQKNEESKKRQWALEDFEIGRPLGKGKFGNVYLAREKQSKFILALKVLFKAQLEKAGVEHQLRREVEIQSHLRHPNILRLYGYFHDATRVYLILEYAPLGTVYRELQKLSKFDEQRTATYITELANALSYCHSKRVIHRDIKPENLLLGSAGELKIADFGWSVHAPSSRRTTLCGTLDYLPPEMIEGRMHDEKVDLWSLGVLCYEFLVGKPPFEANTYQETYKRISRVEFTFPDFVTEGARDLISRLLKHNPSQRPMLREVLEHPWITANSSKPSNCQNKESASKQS

[8] = target: T3, Mitogen-activated protein kinase kinase kinase 5 (Homo sapiens) (UniProt Q99683); assay: Inhibition of N-terminal GST/C-terminal His6-tagged recombinant human ASK1 (649 to 946 amino acids) expressed in Escherichia coli assessed as residual activity at 10 uM; in short: as §1
T3 sequence (whole entry): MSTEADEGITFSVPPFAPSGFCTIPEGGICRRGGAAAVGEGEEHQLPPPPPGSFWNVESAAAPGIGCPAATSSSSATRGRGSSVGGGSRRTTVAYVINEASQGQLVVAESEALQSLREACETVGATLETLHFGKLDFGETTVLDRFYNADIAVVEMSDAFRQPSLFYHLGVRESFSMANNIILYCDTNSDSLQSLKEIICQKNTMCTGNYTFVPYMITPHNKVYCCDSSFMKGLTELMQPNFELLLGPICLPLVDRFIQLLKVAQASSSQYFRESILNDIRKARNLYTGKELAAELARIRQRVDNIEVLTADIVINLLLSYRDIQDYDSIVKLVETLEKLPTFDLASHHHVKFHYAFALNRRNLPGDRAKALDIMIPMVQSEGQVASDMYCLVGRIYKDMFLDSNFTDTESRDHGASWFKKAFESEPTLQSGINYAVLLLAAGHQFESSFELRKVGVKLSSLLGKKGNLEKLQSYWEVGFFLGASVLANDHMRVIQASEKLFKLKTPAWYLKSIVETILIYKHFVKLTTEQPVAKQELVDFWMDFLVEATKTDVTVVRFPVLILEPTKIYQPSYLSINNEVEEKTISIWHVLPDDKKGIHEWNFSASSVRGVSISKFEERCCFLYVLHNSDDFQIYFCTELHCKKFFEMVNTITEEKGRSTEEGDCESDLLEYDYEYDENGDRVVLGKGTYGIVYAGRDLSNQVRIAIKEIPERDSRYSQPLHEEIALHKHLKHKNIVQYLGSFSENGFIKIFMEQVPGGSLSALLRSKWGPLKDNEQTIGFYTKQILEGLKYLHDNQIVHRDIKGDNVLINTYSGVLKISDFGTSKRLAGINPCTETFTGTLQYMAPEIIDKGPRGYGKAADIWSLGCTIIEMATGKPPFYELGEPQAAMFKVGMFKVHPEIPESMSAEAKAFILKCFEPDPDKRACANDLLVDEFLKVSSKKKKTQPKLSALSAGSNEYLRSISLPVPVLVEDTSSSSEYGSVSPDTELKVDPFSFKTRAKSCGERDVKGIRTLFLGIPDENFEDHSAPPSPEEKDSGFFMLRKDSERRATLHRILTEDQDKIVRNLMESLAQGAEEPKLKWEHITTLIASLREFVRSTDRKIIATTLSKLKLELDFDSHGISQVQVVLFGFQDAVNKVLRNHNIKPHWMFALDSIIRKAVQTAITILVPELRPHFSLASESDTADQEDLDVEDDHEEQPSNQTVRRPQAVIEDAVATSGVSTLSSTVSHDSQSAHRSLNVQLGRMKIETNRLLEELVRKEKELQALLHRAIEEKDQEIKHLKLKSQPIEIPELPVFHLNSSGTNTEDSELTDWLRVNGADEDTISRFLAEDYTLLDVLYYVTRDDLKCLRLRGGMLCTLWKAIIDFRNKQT

[9] = target: Mitogen-activated protein kinase 10 (Homo sapiens) (UniProt P53779); assay: Inhibition of N-terminal His6 tagged recombinant full length human JNK3 expressed in Sf21 cells assessed as residual activity at 10 uM; in short: as §1
Chain of Mitogen-activated protein kinase 10 (Homo sapiens) (P53779 whole entry): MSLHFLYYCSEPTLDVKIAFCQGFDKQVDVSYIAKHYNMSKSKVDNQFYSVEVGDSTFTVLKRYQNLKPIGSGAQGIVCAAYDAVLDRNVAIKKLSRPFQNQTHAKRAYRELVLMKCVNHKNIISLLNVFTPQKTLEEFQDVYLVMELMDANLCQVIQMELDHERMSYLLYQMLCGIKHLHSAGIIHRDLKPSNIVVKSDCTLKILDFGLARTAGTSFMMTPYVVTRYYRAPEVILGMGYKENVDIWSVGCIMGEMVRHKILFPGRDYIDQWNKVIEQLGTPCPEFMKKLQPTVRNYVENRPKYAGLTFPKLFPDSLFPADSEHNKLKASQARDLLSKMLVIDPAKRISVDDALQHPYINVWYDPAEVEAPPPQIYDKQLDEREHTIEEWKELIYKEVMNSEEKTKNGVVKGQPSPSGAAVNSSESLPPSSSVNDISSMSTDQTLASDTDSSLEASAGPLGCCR

SMILES: COc1ccc(Cl)cc1N1CC(=O)C(c2nc3ccccc3[nH]2)=C1N
- IC50 [1]: > 50 µM
- IC50 (HEK293): > 50 µM

SMILES: NC1=C(c2nc3ccccc3[nH]2)C(=O)CN1c1ccccc1Cl
- IC50 [2]: > 30 µM

SMILES: NC1=C(c2nc3ccccc3[nH]2)C(=O)CN1c1ccccc1F
- IC50 [2]: > 30 µM

SMILES: Cc1ccc(N2CC(=O)C(c3nc4ccccc4[nH]3)=C2N)cc1
- IC50 [2]: > 30 µM

More lines, main results first:

- IC50 [2]: > 30 µM
SMILES: CCOc1ccccc1N1CC(=O)C(c2nc3ccccc3[nH]2)=C1N

- IC50 [2]: > 30 µM
SMILES: Cc1cccc(N2CC(=O)C(c3nc4ccccc4[nH]3)=C2N)c1

- Activity [3]: 2.1%
- Activity [4]: 128%
- Activity [5]: 81.4%
- Activity [6]: 84.7%
- Activity [7]: 85.8%
- IC50 [2]: 0.32 µM
- Activity [8]: 95.7%
- Activity [9]: 118%
SMILES: NC1=C(c2nc3ccccc3[nH]2)C(=O)CN1c1cccc(O)c1
- IC50 [1]: 9.3 µM
- IC50 (HEK293): > 50 µM

- Activity [3]: 5%
- Activity [4]: 92.5%
- Activity [5]: 77.3%
- Activity [6]: 92.7%
- Activity [7]: 75.8%
- IC50 [2]: 0.63 µM
- Activity [8]: 91.6%
- Activity [9]: 101%
SMILES: Cc1ccc2nc(C3=C(N)N(c4cccc(O)c4)CC3=O)[nH]c2c1
- IC50 [1]: 5.6 µM
- IC50 (HEK293): > 50 µM

- IC50 [2]: 27 µM
SMILES: NC1=C(c2nc3ccccc3[nH]2)C(=O)CN1c1ccc(F)cc1

- IC50 [2]: > 30 µM
SMILES: COc1ccc(N2CC(=O)C(c3nc4ccccc4[nH]3)=C2N)c(OC)c1

- IC50 [2]: > 30 µM
SMILES: NC1=C(c2nc3ccccc3[nH]2)C(=O)CN1c1ccccc1
